The EternaBench riboswitch data

System: MS2 coat protein
Assay: apparent Kd, MS2 coat protein; higher = weaker binding; RNA-MaP array; tryptophan 2.4 mM where present
How it was run: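 The apparent Kd is reported as the median of filtered per-cluster binding-curve fits. To get these curves, designs transcribed by stalled E. coli RNA polymerase on Illumina sequencing-chip clusters were titrated with SNAP-549-labelled MS2 coat protein from 0.7 or 1.5 nM, doubling to 3 µM. Titrations were run without and then with constant ligand in 100 mM Tris-HCl pH 7.5, 80 mM KCl, 4 mM MgCl2, BSA, DTT, yeast tRNA and Tween-20, and green signal was normalised to red-channel RNA signal and control-cluster median Fmax.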

[1] = designed as: ON switch for tryptophan, no ligand
[2] = ligand present: tryptophan, designed as: ON switch for tryptophan
[3] = designed as: OFF switch for tryptophan, no ligand
[4] = ligand present: tryptophan, designed as: OFF switch for tryptophan

Sequence	apparent Kd [1]	apparent Kd [2]	apparent Kd [3]	apparent Kd [4]
AGCCACUCGAGUGAUCCUCACGAGUGGCAACGAGGACCGGUACGGCCGCCACUCGAAUAAACAUGAGGAUCACCCAUGUAAUAAU	0.0705 µM	0.0491 µM	–	–
AGCCACUCGAGUGAUCCUCACGAGUGGCUACGAGGACCGGUACGGCCGCCACUCGAAUUAACAUGAGGAUCACCCAUGUAAUCAC	0.0655 µM	0.0502 µM	–	–
AGUACAUGAGGAUCACCCAUGUAUCGGUACCGAGGACCGGUACGGCCGCCACUCGCAGGACAUGAGGAUCACCCAUGUGCCGCCG	0.0189 µM	0.0238 µM	–	–
AUAAAUAAUAAAUAAAAUAAAGUGGGUGAACGAGGACCGGUACGGCCGCCACUCGGACAUGAGGAUCACCCAUGUCCAUGUGAAA	–	–	0.0172 µM	0.0512 µM
AUAACGAGUGGUGGAAUACAUGGGUGAUAACGAGGACCGGUACGGCCGCCACUCGAUAACAUGAGGAUCACCCAUGUAAUAAUAA	–	–	0.161 µM	0.0311 µM
AUAUAUACAUGAGGAUCACCCAUGUUAUUUCGAGGACCGGUACGGCCGCCACUCGAUAGAGUAGAAGUAAAUUUUAAUUCAUGUA	0.0143 µM	0.0141 µM	–	–
AUAUAUACAUGAGGAUCACCCAUGUUAUUUCGAGGACCGGUACGGCCGCCACUCGAUAGAGUAGAAGUAACAUUUGUUAGAUGUA	0.0197 µM	0.0139 µM	–	–
AUGCAGAACACGGCCGCCACUCCAUGUAUACAUGAGGAUCACCCAUGUAAUUUGUAUUUUUUAUAGAGGACCGGGUGAAAUGCAA	0.0335 µM	0.0182 µM	–	–
AUUAAGGAUAUAUAGAAGGCGGAGAAGAGACGAGGACCGGUACGGCCGCCACUCGUGUUAGUUAACAUGAGGAUCACCCAUGUAA	0.0806 µM	0.0187 µM	–	–
AUUCAUGGAAACAUGACAUAGGGAUCUAGCCGAGGACCGGUACGGCCGCCACUCGCUUGGAGGCACAUGAGGAUCACCCAUGUUA	0.145 µM	0.0487 µM	–	–
CAAAGUUCGUCUCUGGUCCUCUAAUCGGCUCGAGGACCGGUACGGCCGCCACUCGCCCGACAUGAGGAUCACCCAUGUCUGUAAA	–	–	0.0132 µM	0.0109 µM
CACGAUUUGUCGGCCGCCACUAAGGUAACUCUUCUCACAUGAGGAUCACCCAUGUGCCCGAAGCUUAGGACCGGGAUAAUGGGUG	0.118 µM	0.0408 µM	–	–
CGACUGUAAAGUCGACCGGUCAUCAAUAAUCGAGGACCGGUACGGCCGCCACUCGAUGUGAUUUCACAUGAGGAUCACCCAUGUA	0.0239 µM	0.0222 µM	–	–
CGAGUAGGUUCAAUCGAAUAACGGUUUUCGCGAGGACCGGUACGGCCGCCACUCGUGUGAUAUCACACAUGAGGAUCACCCAUGU	0.045 µM	0.0338 µM	–	–
CGAGUGAGUUCAAUCGAAUAACGGUUUUCGCGAGGACCGGUACGGCCGCCACUCGUGUGAUAUCACACAUGAGGAUCACCCAUGU	0.0379 µM	0.0316 µM	–	–
CGAGUGCUGUCGGCCGCCACUGCACAUGAGGAUCACCCAUGUAAAAGCUGGCUGUGACUGGUGUUCAGGACCGGGACAGGGUCUU	–	–	0.0107 µM	0.0254 µM

Sequence	apparent Kd [1]	apparent Kd [2]	apparent Kd [3]	apparent Kd [4]
CUAAAUAUAACGGCCGCCACUUACUCAUGAGGUAACAACAUGAGGAUCACCCAUGUUUGAGGAUCAAGGACCGGGUUAUAUUUAG	0.0256 µM	0.019 µM	–	–
CUACAUUUGUAGAAACCGGUCAACAUUAUUCGAGGACCGGUACGGCCGCCACUCGUAUAAUUUAAUACAUGAGGAUCACCCAUGU	0.0146 µM	0.0159 µM	–	–
CUACAUUUGUAGAAACCGGUCAACAUUAUUCGAGGACCGGUACGGCCGCCACUCGUAUCAUUUGAUACAUGAGGAUCACCCAUGU	0.0192 µM	0.0226 µM	–	–
GAAUAAGAAUCGGCCGCCACUCACAUGAGGAUCACCCAUGUACAUGAGGAACAUGAAAAUCACCCGAGGACCGGGAUAUAUGUUC	–	–	0.07 µM	0.0669 µM
GACUAUAUGAUAUGUCAGAAAUCCUCGAAACGAGGACCGGUACGGCCGCCACUCGAGUGAUAAACAUGAGGAUCACCCAUGUAAA	–	–	0.0225 µM	0.0519 µM
GAGUAGAGGACGGCCGCCACUAAACAUGAGGAUCACCCAUGUCGUGAUCCGUUACCUAGGGUAGAUAGGACCGGGUCAUGUAGUC	–	–	0.0593 µM	0.0459 µM
GCCGCGGCCGGAAUAAACAUGGGUAAAUAACGAGGACCGGUACGGCCGCCACUCGAGAUAAAUAACAUGAGGAUCACCCAUGUAC	–	–	0.163 µM	0.0803 µM
GCUAGGUCAUCGGCCGCCACUAACGAUGGCUCCGACAUGAGGAUCACCCAUGUGCCACAUGCGCAUAGGACCGGGAUGACCUAGC	0.0185 µM	0.0143 µM	–	–
GCUGUGAAGUCGGCCGCCACUGGUUAGUUUUACCUCAUGUAACAUGAGGAUCACCCAUGUAAUUUCAGGACCGGGACAACAGCAA	–	–	0.278 µM	0.852 µM
GGCACAUAGUCGGCCGCCACUAGAUUUUAGUGGAAUAACAUGAGGAUCACCCAUGUAUUUGGGACUAGGACCGGGACUAUGUGCC	–	–	0.0328 µM	0.0222 µM
GGUUACUCUACGGCCGCCACUGUAAAGUAAAGAUUACUGUACAUGACAUGAGGAUCACCCAUGUACAGGACCGGGUAGUGUAACC	0.0231 µM	0.0215 µM	–	–
GUGCCGCAUUCACAUGAGGAUCACCCAUGUCGAGGACCGGUACGGCCGCCACUCGACGUGCUUACAGGUCCUUUACGGCCCAAUA	–	–	0.0381 µM	0.0188 µM
UACUUGCUGACGGCCGCCACUAGUACAUGAGGAUCACCCAUGUACGGUCGCCCGGUGUGAUCCACUAGGACCGGGUCAGCAAGAU	–	–	0.0383 µM	0.124 µM
UAUCGUCAGACGGCCGCCACUAGAACAUGAGGAUCACCCAUGUAGGUCCUAGAUUCCUCAAUAACUAGGACCGGGUCUGACGAAU	–	–	0.14 µM	0.0973 µM
UUCACAUGGUAUGAAUAUACAUAUAAGAAACGAGGACCGGUACGGCCGCCACUCGUGCCGGAAACAUGAGGAUCACCCAUGUGUU	–	–	0.0635 µM	0.0585 µM
UUGCCCAGUACGGCCGCCACUGUGUGCAGGGAGCCCAGGUCCACAUGAGGAUCACCCAUGUACAACAGGACCGGGUACUUGCAAU	–	–	0.00936 µM	0.0106 µM
